From ChEMBL document CHEMBL4689842, “EUbOPEN Chemogenomics Library wave 1” (2021)

Tested on: HEK-293T
Assay: Multiplex assay against HEK293T;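 on Population Tubulin-Different-Phenotype (%): share of the cells with healthy nuclei that show this phenotype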
Assay type: toxicity, cell-based
Settings: human
Method in brief: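 Cells were classed with CellPathfinder machine-learning gating, first as Hoechst high-intensity objects or normal cells, then (normal cells) as healthy, pyknosed or fragmented nuclei, and finally (pyknosed cells) as mitotic or apoptotic. Staining of live cells at seeding used Hoechst33342, BioTracker Green Microtubule Cytoskeleton Dye, MitoTracker Red and Annexin V Alexa Fluor 680, with imaging on a CQ1 microscope at 37°C and 5% CO2 after compound addition. Tubulin, mitochondrial-mass and membrane-permeability phenotypes are per cents of healthy-nucleus cells.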

[1] = 12 h, 1 µM, compound concentration 1 uM, replicate 1
[2] = 12 h, 1 µM, compound concentration 1 uM, replicate 2
[3] = 12 h, 10 µM, compound concentration 10 uM, replicate 1
[4] = 12 h, 10 µM, compound concentration 10 uM, replicate 2
[5] = 24 h, 1 µM, compound concentration 1 uM, replicate 1
[6] = 24 h, 1 µM, compound concentration 1 uM, replicate 2
[7] = 24 h, 10 µM, compound concentration 10 uM, replicate 1
[8] = 24 h, 10 µM, compound concentration 10 uM, replicate 2
[9] = 48 h, 1 µM, compound concentration 1 uM, replicate 1
[10] = 48 h, 1 µM, compound concentration 1 uM, replicate 2
[11] = 48 h, 10 µM, compound concentration 10 uM, replicate 1
[12] = 48 h, 10 µM, compound concentration 10 uM, replicate 2

Cc1cc2c(cc1N1C(=O)c3cccc4c(CCCO)ccc(c34)C1=O)n(C)c(=O)n2C
Population Apoptotic (%) [1]: 38% | Population Fragmented Nuclei (%) [1]: 14% | Population Healthy Nuclei (%) [1]: 44% | Population Hoechst High Intensity Objects (%) [1]: 16% | Population Membrane Permeable-Phenotype (%) [1]: 4% | Population Mitochondria Different-Phenotype (%) [1]: 77% | Population Mitotic Cells (%) [1]: 61% | Population Normal (%) [1]: 83% | Population Pyknosed Nuclei (%) [1]: 41% | Population Tubulin-Different-Phenotype (%) [1]: 47% | Total Cell Count [1]: 307 | Population Apoptotic (%) [2]: 12% | Population Fragmented Nuclei (%) [2]: 5% | Population Healthy Nuclei (%) [2]: 50% | Population Hoechst High Intensity Objects (%) [2]: 6% | Population Membrane Permeable-Phenotype (%) [2]: 5% | Population Mitochondria Different-Phenotype (%) [2]: 15% | Population Mitotic Cells (%) [2]: 87% | Population Normal (%) [2]: 93% | Population Pyknosed Nuclei (%) [2]: 44% | Population Tubulin-Different-Phenotype (%) [2]: 22% | Total Cell Count [2]: 170 | Population Apoptotic (%) [3]: 53% | Population Fragmented Nuclei (%) [3]: 7% | Population Healthy Nuclei (%) [3]: 43% | Population Hoechst High Intensity Objects (%) [3]: 9% | Population Membrane Permeable-Phenotype (%) [3]: 10% | Population Mitochondria Different-Phenotype (%) [3]: 92% | Population Mitotic Cells (%) [3]: 46% | Population Normal (%) [3]: 90% | Population Pyknosed Nuclei (%) [3]: 48% | Population Tubulin-Different-Phenotype (%) [3]: 94% | Total Cell Count [3]: 302 | Population Apoptotic (%) [4]: 38% | Population Fragmented Nuclei (%) [4]: 2% | Population Healthy Nuclei (%) [4]: 45% | Population Hoechst High Intensity Objects (%) [4]: 4% | Population Membrane Permeable-Phenotype (%) [4]: 11% | Population Mitochondria Different-Phenotype (%) [4]: 82% | Population Mitotic Cells (%) [4]: 61% | Population Normal (%) [4]: 95% | Population Pyknosed Nuclei (%) [4]: 51% | Population Tubulin-Different-Phenotype (%) [4]: 96% | Total Cell Count [4]: 359 | Population Apoptotic (%) [5]: 50% | Population Fragmented Nuclei (%) [5]: 13% | Population Healthy Nuclei (%) [5]: 44% | Population Hoechst High Intensity Objects (%) [5]: 12% | Population Membrane Permeable-Phenotype (%) [5]: 4% | Population Mitochondria Different-Phenotype (%) [5]: 61% | Population Mitotic Cells (%) [5]: 49% | Population Normal (%) [5]: 87% | Population Pyknosed Nuclei (%) [5]: 41% | Population Tubulin-Different-Phenotype (%) [5]: 44% | Total Cell Count [5]: 295 | Population Apoptotic (%) [6]: 13% | Population Fragmented Nuclei (%) [6]: 5% | Population Healthy Nuclei (%) [6]: 75% | Population Hoechst High Intensity Objects (%) [6]: 2% | Population Membrane Permeable-Phenotype (%) [6]: 9% | Population Mitochondria Different-Phenotype (%) [6]: 11% | Population Mitotic Cells (%) [6]: 86% | Population Normal (%) [6]: 97% | Population Pyknosed Nuclei (%) [6]: 18% | Population Tubulin-Different-Phenotype (%) [6]: 22% | Total Cell Count [6]: 194 | Population Apoptotic (%) [7]: 63% | Population Fragmented Nuclei (%) [7]: 12% | Population Healthy Nuclei (%) [7]: 54% | Population Hoechst High Intensity Objects (%) [7]: 11% | Population Membrane Permeable-Phenotype (%) [7]: 6% | Population Mitochondria Different-Phenotype (%) [7]: 87% | Population Mitotic Cells (%) [7]: 36% | Population Normal (%) [7]: 88% | Population Pyknosed Nuclei (%) [7]: 32% | Population Tubulin-Different-Phenotype (%) [7]: 91% | Total Cell Count [7]: 306 | Population Apoptotic (%) [8]: 47% | Population Fragmented Nuclei (%) [8]: 5% | Population Healthy Nuclei (%) [8]: 63% | Population Hoechst High Intensity Objects (%) [8]: 3% | Population Membrane Permeable-Phenotype (%) [8]: 3% | Population Mitochondria Different-Phenotype (%) [8]: 71% | Population Mitotic Cells (%) [8]: 52% | Population Normal (%) [8]: 96% | Population Pyknosed Nuclei (%) [8]: 30% | Population Tubulin-Different-Phenotype (%) [8]: 90% | Total Cell Count [8]: 377 | Population Apoptotic (%) [9]: 47% | Population Fragmented Nuclei (%) [9]: 22% | Population Healthy Nuclei (%) [9]: 28% | Population Hoechst High Intensity Objects (%) [9]: 14% | Population Membrane Permeable-Phenotype (%) [9]: 2% | Population Mitochondria Different-Phenotype (%) [9]: 33% | Population Mitotic Cells (%) [9]: 52% | Population Normal (%) [9]: 85% | Population Pyknosed Nuclei (%) [9]: 49% | Population Tubulin-Different-Phenotype (%) [9]: 29% | Total Cell Count [9]: 321 | Population Apoptotic (%) [10]: 33% | Population Fragmented Nuclei (%) [10]: 14% | Population Healthy Nuclei (%) [10]: 79% | Population Hoechst High Intensity Objects (%) [10]: 2% | Population Membrane Permeable-Phenotype (%) [10]: 10% | Population Mitochondria Different-Phenotype (%) [10]: 7% | Population Mitotic Cells (%) [10]: 66% | Population Normal (%) [10]: 97% | Population Pyknosed Nuclei (%) [10]: 5% | Population Tubulin-Different-Phenotype (%) [10]: 22% | Total Cell Count [10]: 270 | Population Apoptotic (%) [11]: 75% | Population Fragmented Nuclei (%) [11]: 19% | Population Healthy Nuclei (%) [11]: 64% | Population Hoechst High Intensity Objects (%) [11]: 8% | Population Membrane Permeable-Phenotype (%) [11]: 5% | Population Mitochondria Different-Phenotype (%) [11]: 59% | Population Mitotic Cells (%) [11]: 25% | Population Normal (%) [11]: 91% | Population Pyknosed Nuclei (%) [11]: 16% | Population Tubulin-Different-Phenotype (%) [11]: 71% | Total Cell Count [11]: 323 | Population Apoptotic (%) [12]: 57% | Population Fragmented Nuclei (%) [12]: 15% | Population Healthy Nuclei (%) [12]: 75% | Population Hoechst High Intensity Objects (%) [12]: 3% | Population Membrane Permeable-Phenotype (%) [12]: 3% | Population Mitochondria Different-Phenotype (%) [12]: 41% | Population Mitotic Cells (%) [12]: 42% | Population Normal (%) [12]: 96% | Population Pyknosed Nuclei (%) [12]: 9% | Population Tubulin-Different-Phenotype (%) [12]: 79% | Total Cell Count [12]: 482
